A short description of assay [1]: Cytotoxicity against human HCT8 cells assessed as growth inhibition after 48 hrs by MTT assay. In kind it is functional, cell-based. The note with it: HCT-8, 48 h. In outline: (§1)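 MTT assay with 48 h drug exposure on HeLa, A549, HCT-8 and HepG2 tumour cells and normal lung fibroblast WI-38. IC50 reported as the mean of three independent experiments.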
On the technique in general: Tetrazolium dyes change colour on reduction, which living cells bring about.

Assay [2] relates to A549. Nature of the assay: Cytotoxicity against human A549 cells assessed as growth inhibition after 48 hrs by MTT assay. It counts as functional, cell-based. The settings on record: A549, 48 h. In outline: as §1
The nature of assay [3]: Cytotoxicity against human WI38 cells assessed as growth inhibition after 48 hrs by MTT assay. It counts as cell-based. The settings on record: WI-38, 48 h. Summed up:
as §1

The next assay relates to HepG2. The experiment in a line: Cytotoxicity against human HepG2 cells assessed as growth inhibition after 48 hrs by MTT assay. In kind it is functional, cell-based. The note with it: HepG2, 48 h. In outline:
as §1

Another assay deals with HeLa. Nature of the assay: Cytotoxicity against human HeLa cells assessed as growth inhibition after 48 hrs by MTT assay. In kind it is functional, cell-based. In outline:
as §1

Assay [4] concerns A549. The experiment in a line: Cell cycle arrest in human A549 cells assessed as accumulation at S phase at 0.5 uM after 24 hrs by propidium iodide staining based flow cytometry (reference value: 19.3%). It counts as functional.
Assay [5] has as its system A549. The experiment in a line: Upregulation of cyclinB1 expression in human A549 cells at 0.5 to 2 uM after 24 hrs by Western blot analysis. It counts as functional, cell-based. Summed up:
(§2)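 Western blot for cdc2, p-cdc2 and cyclin B1 in A549 cells treated with vehicle, 0.5 or 2 μM for 24 h.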
A general note: A western blot detects proteins with antibodies after separation by electrophoresis.

Assay [6] relates to A549. The experiment in a line: Antimigratory activity in human A549 cells at 1 uM after 12 hrs by crystal violet staining based transwell migration assay. The settings on record: A549, 12 h. It counts as functional. In outline: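 Transwell migration of A549 cells exposed to vehicle, 0.3 or 1 μM for 12 h. Stained migrated cells imaged at 200× and counted. Inhibition expressed relative to untreated control; mean ± SD of three independent experiments.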

Assay [7] relates to A549. Nature of the assay: Cell cycle arrest in human A549 cells assessed as accumulation at G1 phase at 0.1 uM after 24 hrs by propidium iodide staining based flow cytometry (reference value: 58.3%). In kind it is functional.
Assay [8] concerns A549. Nature of the assay: Downregulation of MMP-9 expression in human A549 cells at 0.5 to 2 uM after 24 hrs by Western blot analysis. In kind it is functional, cell-based.
The test system of assay [9] is A549. Nature of the assay: Upregulation of TIMP-1 expression in human A549 cells at 0.1 to 5 uM after 24 hrs by ELISA. It counts as functional, cell-based. On the technique in general: An ELISA detects its analyte on a solid surface through an enzyme-linked reagent.
Assay [10] relates to A549. Nature of the assay: Cell cycle arrest in human A549 cells assessed as decrease in cell level at G1 phase after 24 hrs by propidium iodide staining based flow cytometry. In kind it is functional.
The subject of assay [11] is A549. Nature of the assay: Downregulation of MMP-9 expression in human A549 cells at 0.1 to 5 uM after 24 hrs by ELISA. In kind it is functional, cell-based. In outline: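 MMP-9 in A549 cells measured by ELISA after 24 h exposure to 0, 0.1, 0.5, 1.5 or 5.0 μM. Mean ± SD, n = 3.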
The subject of assay [12] is A549. The experiment in a line: Upregulation of TIMP-1 expression in human A549 cells at 0.5 to 2 uM after 24 hrs by Western blot analysis. In kind it is functional, cell-based.
The test system of assay [13] is A549. Nature of the assay: Cell cycle arrest in human A549 cells assessed as accumulation at G2/M phase after 24 hrs by propidium iodide staining based flow cytometry. In kind it is functional.
The subject of assay [14] is A549. Nature of the assay: Downregulation of p-cdc2 expression in human A549 cells at 0.5 to 2 uM after 24 hrs by Western blot analysis. It counts as functional, cell-based. In outline:
as §2

Assay [15] deals with A549. Nature of the assay: Cell cycle arrest in human A549 cells assessed as accumulation at G2/M phase at 0.1 uM after 24 hrs by propidium iodide staining based flow cytometry (reference value: 22.4%). It counts as functional.
For assay [16], the system named is A549. The experiment in a line: Induction of apoptosis in human A549 cells assessed as nuclear fragmentation at 0.3 to 1 uM after 24 hrs by DAPI staining based fluorescence microscopy. In kind it is functional, cell-based. In outline: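 A549 cells treated with 0, 0.3 or 1 μM for 24 h, stained with DAPI and viewed by fluorescence microscopy at 200×. Nuclei scored for fragmentation and loss of normal morphology.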

Assay [17] has as its system A549. Nature of the assay: Cell cycle arrest in human A549 cells assessed as accumulation at G1 phase at 0.5 uM after 24 hrs by propidium iodide staining based flow cytometry (reference value: 58.3%). It counts as functional.
Assay [18] concerns A549. Nature of the assay: Cell cycle arrest in human A549 cells assessed as accumulation at G2/M phase at 0.5 uM after 24 hrs by propidium iodide staining based flow cytometry (reference value: 22.4%). It counts as functional.
Assay [19] has as its system A549. The experiment in a line: Cell cycle arrest in human A549 cells assessed as accumulation at S phase at 0.1 uM after 24 hrs by propidium iodide staining based flow cytometry (reference value: 19.3%). It counts as functional.
The test system of assay [20] is A549. The experiment in a line: Upregulation of cdc2 expression in human A549 cells at 0.5 to 2 uM after 24 hrs by Western blot analysis. In kind it is functional, cell-based. In outline: as §2

Active and inactive are the calls of the source. The calls are words filed in the database; no cut-off is given here. Where only a bound is given, the exact number is not on record here.

The source of these data is ChEMBL document CHEMBL3779802, “Synthesis of hybrid 4-deoxypodophyllotoxin-5-fluorouracil compounds that inhibit cellular migration and induce cell cycle arrest” (Bioorg Med Chem Lett, 2016).

In general, IC50 refers to the concentration that inhibits the measured activity by half. The term inhibition denotes how much of the control response was suppressed. Low values mean a response near the control, high ones a response far below the control.

Take `COc1cc([C@@H]2c3cc4c(cc3C[C@H]3COC(=O)[C@@H]32)OCO4)cc(OC)c1OC(=O)NCCCNC(=O)Cn1cc(F)c(=O)[nH]c1=O`: the IC50 was 5.26 µM in assay [1]; 11.7 µM in the assay with A549 [2]; 109 µM in [3]; greater than 100 µM with HepG2; 15.8 µM in the assay on HeLa.
Take `COc1cc([C@@H]2c3cc4c(cc3C[C@H]3COC(=O)[C@@H]32)OCO4)cc(OC)c1OC(=O)CCC(=O)NCCCCCCNC(=O)Cn1cc(F)c(=O)[nH]c1=O`: the Activity was 35.4% with A549 [4]; 7.7% in the assay with A549 [7]; “Dose-dependent effect” in the assay with A549 [10]; “Dose-dependent effect” in the assay on A549 [13]; 47.2% in the assay with A549 [15]; 0.1% with A549 [17]. The Activity with A549 [18] was found to be 64.5%; in the assay with A549 [19], 45.1%. In addition, the IC50 in [1] was found to be 1.01 µM; with A549 [2], 0.27 µM; in assay [3], 114 µM; with HepG2, 0.45 µM; in the assay with HeLa, 4.03 µM. Also, the result in the assay on A549 [5], in the assay with A549 [8], in the assay with A549 [9], in the assay on A549 [11], in the assay on A549 [12] and with A549 [14] was Active. Further, the outcome in the assay with A549 [16] and in the assay on A549 [20] was Active. In the assay on A549 [6], this compound returned an inhibition at 1 µM of 47%.
In the case of `COc1cc([C@@H]2c3cc4c(cc3C[C@H]3COC(=O)[C@@H]32)OCO4)cc(OC)c1OC(=O)CCC(=O)N1CCN(C(=O)Cn2cc(F)c(=O)[nH]c2=O)CC1`, the IC50 in assay [1] worked out at 9.01 µM; in the assay with A549 [2], 1.35 µM; in [3], 112 µM; in the assay on HepG2, 11.5 µM; in the assay with HeLa it was 15 µM.
For `COc1cc([C@@H]2c3cc4c(cc3C[C@H]3COC(=O)[C@@H]32)OCO4)cc(OC)c1OC(=O)NCCCCCCNC(=O)Cn1cc(F)c(=O)[nH]c1=O`, in that order: 2.04 µM, 0.14 µM, 87 µM, 11.7 µM and 13.2 µM.
On to `COc1cc([C@@H]2c3cc4c(cc3C[C@H]3COC(=O)[C@@H]32)OCO4)cc(OC)c1OC(=O)N1CCN(CCCCn2cc(F)c(=O)[nH]c2=O)CC1`, for which the half-inhibitory concentration (IC50) was found to be 9.18 µM in [1]; 2.14 µM in the assay with A549 [2]; 104 µM in assay [3]; 20.2 µM in the assay on HepG2; 13.2 µM in the assay on HeLa.
Turning to `O=c1[nH]cc(F)c(=O)[nH]1` [FLUOROURACIL], the IC50 came to 32.3 µM in assay [1], 38.9 µM in [3] and 41.6 µM in the assay on HepG2.
In the case of `COc1cc([C@@H]2c3cc4c(cc3C[C@H]3COC(=O)[C@@H]32)OCO4)cc(OC)c1OC(=O)N1CCN(C(=O)Cn2cc(F)c(=O)[nH]c2=O)CC1`, the IC50 stood at 17.6 µM in [1]; 2.41 µM with A549 [2]; 121 µM in [3]; 14.3 µM in the assay with HepG2; 11.2 µM in the assay with HeLa.
Consider `COc1cc([C@@H]2c3cc4c(cc3[C@@H](O[C@@H]3O[C@@H]5CO[C@@H](C)O[C@H]5[C@H](O)[C@H]3O)[C@H]3COC(=O)[C@H]23)OCO4)cc(OC)c1O` [ETOPOSIDE], for which the IC50 in assay [1] was 10.9 µM; in the assay with A549 [2], 23.9 µM; in assay [3] it was 35.8 µM; in the assay with HepG2, 27.1 µM; in the assay with HeLa, 12.1 µM.
Regarding `COc1cc([C@@H]2c3cc4c(cc3C[C@H]3COC(=O)[C@@H]32)OCO4)cc(OC)c1O` [4'-DEMETHYLDEOXYPODOPHYLLOTOXIN], the IC50 came out at 9.81 µM in assay [1], 3.9 µM in the assay with A549 [2], 78.5 µM in assay [3] and 16.5 µM in the assay on HepG2.
As for `COc1cc([C@@H]2c3cc4c(cc3C[C@H]3COC(=O)[C@@H]32)OCO4)cc(OC)c1OC(=O)NCCCCNC(=O)Cn1cc(F)c(=O)[nH]c1=O`, the IC50 stood at 8.53 µM in assay [1]; 23.9 µM in the assay with A549 [2]; 85.5 µM in assay [3]; 22.3 µM in the assay on HepG2; 9.58 µM in the assay on HeLa.
